Source: PubChem (several laboratories)
OX1R antag-1: antagonists of human orexin 1 receptor (OX1R) | O43613 | 330,000 tested, 1.8% active | AID 485270 | OX1R-expressing cells, FRET antagonist read-out | inhibition, % at 6.6 µM; in the data active = inhibition mostly above about 38%, no sharp cut-off; inactive = mostly below about 40%;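 also: 0% = agonist challenge alone and 100% = reference antagonist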
TAAR1 antag: human TAAR1 antagonism | Q96RJ0 | CHO RD-HGA16 TAAR1, Fluo-8 calcium fluorescence, antagonist | inhibition, % at 3 µM | 360,000 tested, 1.5% active | AID 624466;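 active = inhibition above a per-plate cutoff, the mean inhibition of test compounds on that plate plus 3 SD, cut at about 49% in these data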;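 also: 0% = DMSO plus EC80 beta-PEA response and 100% = DMSO alone without agonist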
Target sequence (Q96RJ0 whole entry, looked up): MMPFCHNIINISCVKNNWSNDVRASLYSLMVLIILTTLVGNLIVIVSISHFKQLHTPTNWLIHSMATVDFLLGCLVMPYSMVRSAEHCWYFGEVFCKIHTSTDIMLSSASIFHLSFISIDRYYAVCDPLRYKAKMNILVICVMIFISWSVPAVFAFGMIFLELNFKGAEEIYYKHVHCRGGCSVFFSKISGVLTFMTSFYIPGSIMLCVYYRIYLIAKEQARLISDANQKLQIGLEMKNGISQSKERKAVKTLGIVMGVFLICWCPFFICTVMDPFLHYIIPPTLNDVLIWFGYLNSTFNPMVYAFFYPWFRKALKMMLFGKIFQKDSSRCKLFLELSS
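System: RD-HGA16 CHO cells with stable hTAAR1 and Gα16 | Probe or stimulus: EC80 β-phenethylamine stimulus | Dosing: 3 µM, single point | Times: Dye loading 75 min at 37 °C, then 30 min room temperature | Measured by: Fluo-8 calcium-sensitive fluorescence | Read-out basis: % inhibition of agonist calcium response | Replicates: n of 1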
CHO parental Ca: counter-screen: ATP calcium response change in parental CHO cells. parental CHO-K1, ATP-induced calcium, Fluo-8 fluorescence. inhibition, % at 5.6 µM. 330,000 tested, 0.63% active. AID 463079;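 active = inhibition above that plate's mean sample inhibition plus 3 SD, cut at about 26% in these data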;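 also: 0% = ATP-challenged DMSO wells and 100% = DMSO wells without ATP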
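Test system: untransfected parental CHO cell line. Compound: one dose, 5.6 µM nominal. Detection: intracellular calcium via Fluo-8 no-wash fluorescent dye. Measure: % inhibition. Benchmarks: ATP-challenged DMSO wells low, unchallenged DMSO wells high.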
TAAR1 ag: agonists of human TAAR1. Q96RJ0. CHO RD-HGA16 TAAR1, Fluo-8 calcium fluorescence; vehicle wells 0%, saturating PEA agonist 100%. AID 624467. activation, % at 3 µM. 360,000 tested, 0.99% active;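 active = activation above the mean activation of all test compounds in the run plus 3 SD, cut at about 38% in these data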
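Repeats: no replicates (n 1) | Material: CHO-derived RD-HGA16 cells with stable Gα16 and human TAAR1 | Technique: Kinetic Fluo-8 calcium fluorescence | Schedule: 17-24 h seeding, 75 min 37 °C dye, 30 min RT | Evaluation: % activation from peak over basal fluorescence ratio, DMSO-to-PEA scaled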
OX1R antag-2: antagonists of human orexin 1 receptor. O43613. AID 434989. inhibition, % at 5 µM. CHO/OX1R cells, Fluo-8 calcium fluorescence, orexin A. 330,000 tested, 0.43% active;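 active = inhibition above its plate's threshold, mean inhibition of all tested compounds on the plate plus 3 SD, cut at about 37% in these data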;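 also: 0% = orexin A challenge wells and 100% = SB-334867-A antagonist wells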
NTR1 ag: NTR1 (human) agonism; P30989; NTR1-U2OS beta-arrestin-GFP spot imaging, agonist mode; activation, % at 20 µM; 330,000 tested, 0.17% active;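 active = activation at or above 40% of the spot to cytoplasm intensity ratio, with at least 20 cells analyzed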;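 also: 0% = DMSO without peptide and 100% = 100 nM NTR1 peptide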
* = called active by the depositor; x = no result given. Hits are enriched below; roughly 4% of the tested compounds scored in any of these assays.

SMILES | OX1R antag-1 | TAAR1 antag | CHO parental Ca | TAAR1 ag | OX1R antag-2 | NTR1 ag
N#C/C(=C/c1ccc(Sc2nc3ccccc3[nH]2)o1)c1ccccc1F | 53* | 31 | -6 | 7 | 18 | 8
COc1ccc(C(=O)Nc2cccnc2Cl)cc1OC | 14 | -7 | -5 | 1 | -7 | -2
Fc1ccc(-c2ccc(Nc3cccc(F)c3)nn2)cc1 | 13 | 30 | 44* | 1 | 0 | 0
CC(=O)c1ccc(Nc2nc(C(N)Cc3ccc(C(F)(F)F)cc3)cs2)cc1 (stereo not given) | x | 36 | x | 52* | x | x
COc1ccc(NC(=O)COC(=O)CO/N=C(\C)c2ccc3c(c2)OCO3)cc1S(N)(=O)=O | 8 | -3 | -8 | 5 | 3 | -2
Cc1cc(C)c(OCC(=O)Nc2cccc(NC(=O)c3ccco3)c2)c(Br)c1 | 64* | 52* | 32* | 7 | 28 | 9
Cn1c(O)c(C=Nc2ccc(Br)cc2)sc1=O | 17 | 5 | -17 | 4 | -21 | 0
CCOC(=O)c1cnc(SCC(=O)Nc2cc(OC)ccc2OC)nc1N | 71 | 18 | 34* | 8 | 39 | 0
COc1ccc(Cl)cc1NC(=O)CSc1nc(Nc2ccccc2)nc(N2CCOCC2)n1 | 9 | -38 | -13 | 5 | -30 | 5
CC(C)COc1cccc(-c2cc(C(=O)Nc3ccon3)c3ccccc3n2)c1 | 12 | 31 | -24 | 7 | -26 | 3
CC(C)(C)S(=O)N1C[C@H]2CC(=O)C(CCO)=C2[C@@H]1CCO (stereo not given in full) | x | -9 | x | 4 | x | x
COc1ccccc1CCC(=O)Nc1ccc2c(c1)c(=O)n(C)n2-c1cccs1 | x | 26 | x | 4 | x | x
COc1ccc(NS(=O)(=O)c2cccc(C(=O)N/N=C/c3ccc4c(c3)OCCO4)c2)cc1 | 10 | -2 | -8 | 5 | -3 | -1
CCc1cc(OCCCCNCc2ccccc2)ccc1Cl | 9 | 25 | 0 | 42* | -14 | 27
O=C(C1=C[C@@H](c2csc3ccccc23)C[C@@H](OCc2ccc(CO)cc2)O1)N1CCN(Cc2ccc3c(c2)OCO3)CC1 | 18 | 6 | 1 | 10 | 0 | 4
Cc1nn(CC(=O)NCCCN2CCCC2)c(=O)c2nn(-c3ccccc3)c(C)c12 | 10 | -14 | 8 | 0 | -6 | -2
COCCCN1C(=O)C(CC(=O)NCc2ccco2)CC(C(=O)N(C)C)=C1C (stereo not given) | x | -5 | x | 4 | x | x
COC(=O)c1cn(NC(=O)Cc2ccc(OC)c(OC)c2)c(=O)c2ccccc12 | 48* | -4 | -13 | 2 | -8 | -2
CCOc1ccccc1NC(=O)CSc1nnc(-c2ccccc2Cl)n1Cc1ccco1 | 69* | -24 | -1 | 9 | -20 | 0
CC(=O)c1cccc(NC(=O)c2ccc(-c3c(C)noc3C)c3ccoc23)c1 | x | 64* | x | 11 | x | x
O=C(c1[nH]c(C(F)(F)F)nc1-c1ccccc1)N1CCN(c2ncc(C(F)(F)F)cc2Cl)CC1 | x | 49* | x | 49* | x | x
C[C@@H]1CN([C@@H](C)CO)C(=O)CCCn2cc(nn2)CO[C@H]1CN(C)C(=O)Nc1ccc2c(c1)OCCO2 | x | -2 | x | 1 | x | x
NC(Cc1ccc(C(F)(F)F)cc1)c1csc(Nc2ccccn2)n1 (stereo not given) | x | 8 | x | 46* | x | x
COc1ccc([N+](=O)[O-])cc1NC(=O)CSc1ccc2ccccc2c1 | 61* | 21 | 24 | 1 | -3 | 3
CN(CC(=O)NC(=O)NC1CCCCC1)CC(=O)Nc1ccc(Cl)cc1 | -7 | -34 | -16 | 14 | 0 | 1
CCN1CCN(c2ccc(NC(=O)c3ccc(Cl)c(N4CCCC4=O)c3)cc2)CC1 | 45 | -14 | 3 | -3 | -5 | 1
Cc1ccc(Cc2c(-c3ccc(C#N)cc3)nc3ccc(Cl)cn23)cc1 | x | -1 | x | 1 | x | x
O=C1c2cccc3cc([N+](=O)[O-])cc(c23)C(=O)N1c1ccccc1O | 43* | -3 | -9 | 9 | -22 | 3
